The source made the active and inactive calls. The calls are words filed in the database; no cut-off is given here.
Assays:
Type in all cases: functional
[1] = Effect on wound healing activity in non-diabetic adult human primary keratinocytes assessed as upregulation of RANTES protein levels at 1.96 uM after 24 hrs by bead-based suspension array analysis; details: Keratinocyte
[2] = tested on: Keratinocyte; test: Effect on cellular connection related gene expression in non-diabetic adult human primary keratinocytes assessed as CLDN4 mRNA levels at 1.96 uM after 6 hrs by qPCR analysis
[3] = Effect on wound healing activity in non-diabetic adult human primary fibroblasts assessed as upregulation of RANTES protein levels at 1.96 uM after 24 hrs by bead-based suspension array analysis; details: Fibroblast
[4] = tested on: Keratinocyte; test: Effect on cellular connection related gene expression in non-diabetic young human primary keratinocytes assessed as CLDN4 mRNA levels at 1.96 uM after 6 hrs by qPCR analysis
[5] = tested on: Keratinocyte; test: Effect on MMP1 mRNA expression levels in non-diabetic young human primary keratinocytes at 1.96 uM after 6 hrs by qPCR analysis
In short: (§1)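 Primary keratinocytes from nondiabetic young and adult and diabetic adult donors; 400 000 cells per sample, 6 h exposure at 1.96 or 9.81 μM. RNA extracted and read on a high-throughput qPCR chip. Results are fold change versus 0.1% DMSO solvent control from 5−7 independent experiments over two donors per group, SD, one-way ANOVA with Bonferroni post-test.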

[6] = tested on: Keratinocyte; test: Effect on pro-inflammatory related gene expression in non-diabetic adult human primary keratinocytes assessed as PTGS2 mRNA levels at 1.96 uM after 6 hrs by qPCR analysis
[7] = tested on: Keratinocyte; test: Effect on pro-inflammatory related gene expression in non-diabetic adult human primary keratinocytes assessed as IL1R1 mRNA levels at 1.96 uM after 6 hrs by qPCR analysis
[8] = tested on: Keratinocyte; test: Effect on pro-inflammatory related gene expression in diabetic adult human primary keratinocytes assessed as IL6 mRNA levels at 1.96 uM after 6 hrs by qPCR analysis
[9] = tested on: Keratinocyte; test: Effect on cellular connection related gene expression in non-diabetic young human primary keratinocytes assessed as CLDN4 mRNA levels at 9.81 uM after 6 hrs by qPCR analysis
[10] = tested on: Keratinocyte; test: Effect on pro-inflammatory related gene expression in non-diabetic young human primary keratinocytes assessed as IL1R1 mRNA levels at 9.81 uM after 6 hrs by qPCR analysis
[11] = tested on: Keratinocyte; test: Effect on pro-inflammatory related gene expression in non-diabetic young human primary keratinocytes assessed as TNF mRNA levels at 9.81 uM after 6 hrs by qPCR analysis
[12] = tested on: Keratinocyte; test: Effect on antiinflammatory related gene expression in non-diabetic adult human primary keratinocytes assessed as NFKBIA mRNA levels at 9.81 uM after 6 hrs by qPCR analysis; in short: as §1
[13] = tested on: Keratinocyte; test: Effect on cellular connection related gene expression in diabetic adult human primary keratinocytes assessed as GJB2 mRNA levels at 9.81 uM after 6 hrs by qPCR analysis
[14] = tested on: Keratinocyte; test: Effect on pro-inflammatory related gene expression in diabetic adult human primary keratinocytes assessed as TNF mRNA levels at 9.81 uM after 6 hrs by qPCR analysis
[15] = tested on: Keratinocyte; test: Effect on growth factor related gene expression in diabetic adult human primary keratinocytes assessed as GDF15 mRNA levels at 9.81 uM after 6 hrs by qPCR analysis
In short: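 Primary human keratinocytes (nondiabetic young or adult, diabetic adult donors) were exposed to compound for 6 h, with 0.1% DMSO as solvent control. Total RNA came from 400 000 cells per sample and was assayed on a Fluidigm Biomark high-throughput qPCR chip. Results are fold change vs solvent control, from 2−4 independent experiments on two donors per group, with SD. Groups were compared by one-way ANOVA with Bonferroni post-test.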

[16] = tested on: Fibroblast; test: Effect on antiinflammatory related gene expression in non-diabetic young human primary fibroblasts assessed as SOCS3 mRNA levels at 9.81 uM after 6 hrs by qPCR analysis
[17] = tested on: Fibroblast; test: Effect on MMP1 mRNA expression levels in non-diabetic young human primary fibroblasts at 1.96 uM after 6 hrs by qPCR analysis
In short: (§2)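 Primary dermal fibroblasts from one nondiabetic young, one nondiabetic adult and one diabetic adult donor; 320 000 cells per sample, 6 h at 1.96 or 9.81 μM. RNA measured on a high-throughput qPCR chip. Fold change versus 0.1% DMSO control, four independent experiments, SD, one-way ANOVA with Bonferroni post-test.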

[18] = tested on: Fibroblast; test: Effect on MMP1 mRNA expression levels in non-diabetic adult human primary fibroblasts at 1.96 uM after 6 hrs by qPCR analysis; in short: as §2
[19] = tested on: Fibroblast; test: Effect on chemokines related gene expression in non-diabetic young human primary fibroblasts assessed as WDR26 mRNA levels at 9.81 uM after 6 hrs by qPCR analysis
In short: (§3)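 Primary human dermal fibroblasts (young or adult nondiabetic, adult diabetic donor) were treated for 6 h against a 0.1% DMSO solvent control. RNA from 320 000 cells per sample was measured by Fluidigm Biomark high-throughput qPCR. Values are fold change relative to solvent control, from four independent experiments, with SD. One-way ANOVA with Bonferroni post-test was applied.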

[20] = tested on: Fibroblast; test: Effect on pro-inflammatory related gene expression in non-diabetic adult human primary fibroblasts assessed as IL6 mRNA levels at 9.81 uM after 6 hrs by qPCR analysis
[21] = tested on: Fibroblast; test: Effect on growth factor related gene expression in non-diabetic adult human primary fibroblasts assessed as VEGFA mRNA levels at 9.81 uM after 6 hrs by qPCR analysis; in short: as §3
[22] = tested on: Fibroblast; test: Effect on pro-inflammatory related gene expression in diabetic adult human primary fibroblasts assessed as IL1B mRNA levels at 9.81 uM after 6 hrs by qPCR analysis; in short: as §3
[23] = tested on: Fibroblast; test: Effect on chemokines related gene expression in diabetic adult human primary fibroblasts assessed as IL8 mRNA levels at 9.81 uM after 6 hrs by qPCR analysis
[24] = tested on: Fibroblast; test: Effect on antioxidant related gene expression in diabetic adult human primary fibroblasts assessed as SOD2 mRNA levels at 9.81 uM after 6 hrs by qPCR analysis
[25] = tested on: Fibroblast; test: Effect on antioxidant related gene expression in diabetic adult human primary fibroblasts assessed as NFE2L2 mRNA levels at 1.96 uM after 6 hrs by qPCR analysis
[26] = tested on: Fibroblast; test: Effect on adhesion molecules related gene expression in diabetic adult human primary fibroblasts assessed as ICAM1 mRNA levels at 9.81 uM after 6 hrs by qPCR analysis
In short: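 Dermal fibroblasts from nondiabetic adult and diabetic adult donors, exposed for 6 h at 1.96 or 9.81 μM. ICAM-1 and VCAM-1 mRNA measured by standard qRT-PCR, n = 3. Fold change versus 0.1% DMSO control, SD, one-way ANOVA with Bonferroni post-test.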

[27] = Effect on wound healing activity in diabetic adult human primary keratinocytes assessed as upregulation of TNFalpha protein levels at 1.96 uM after 24 hrs by bead-based suspension array analysis; details: Keratinocyte
[28] = Upregulation of wound healing activity related soluble ICAM1 protein levels in non-diabetic adult human primary keratinocytes at 1.96 uM after 24 hrs by bead-based suspension array analysis; details: Keratinocyte
[29] = Effect on wound healing activity in non-diabetic adult human primary fibroblasts assessed as upregulation of soluble VCAM1 protein levels at 1.96 uM after 24 hrs by bead-based suspension array analysis; details: Fibroblast

Structure (SMILES): C=C(C)[C@@H]1CC[C@]2(CO)CC[C@]3(C)[C@H](CC[C@@H]4[C@@]5(C)CC[C@H](O)C(C)(C)[C@@H]5CC[C@]43C)[C@@H]12 [BETULIN]
- Activity [1]: Active
- fold change (FC) [2]: 1
- Activity [3]: Active
- fold change (FC) [4]: 1.5
- fold change (FC) [5]: 1
- fold change (FC) [6]: 1
- fold change (FC) [7]: 0.7
- fold change (FC) [8]: 12.8
- fold change (FC) [9]: 1.9
- fold change (FC) [10]: 1
- fold change (FC) [11]: 6
- fold change (FC) [12]: 1.9
- fold change (FC) [13]: 0.9
- fold change (FC) [14]: 13
- fold change (FC) [15]: 2.5
- fold change (FC) [16]: 3.2
- fold change (FC) [17]: 0.8
- fold change (FC) [18]: 2.1
- fold change (FC) [19]: 1.4
- fold change (FC) [20]: 246
- fold change (FC) [21]: 2
- fold change (FC) [22]: 2.9
- fold change (FC) [23]: 3.7
- fold change (FC) [24]: 1.1
- fold change (FC) [25]: 1.8
- fold change (FC) [26]: 2.3
- Activity [27]: Active
- Activity [28]: Active
- Activity [29]: Active

— ChEMBL document CHEMBL3853270, “Influence of Birch Bark Triterpenes on Keratinocytes and Fibroblasts from Diabetic and Nondiabetic Donors” (2016)
